The nature of data set [1]: Drug uptake in brain of Sprague-Dawley rat at 10 mg/kg, po measured after 4 hrs. Set-up: dose 10 mg/kg, route oral. In kind it is ADME, organism-based. Particulars: read-out: Drug uptake.
A short description of data set [2]: Lipophilicity, log P of the compound. In kind it is physicochemical. Particulars: octanol/water. The essentials:
(§1)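 Calculated values, not experimentally measured.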

The nature of data set [3]: Dissociation constant, pKa of the compound. In kind it is physicochemical. A digest of the protocol:
as §1

Data set [4] is described as follows: Drug uptake in brain of Sprague-Dawley rat at 30 mg/kg, po measured after 4 hrs. As to conditions: read-out: Drug uptake. In kind it is ADME, organism-based. Also on record: dose 30 mg/kg, route oral. The essentials: (§2)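 Single oral dose to Sprague Dawley rats; plasma and brain levels measured at 4 h; brain/plasma ratio taken from these 4 h levels.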
The nature of data set [5]: Ratio drug uptake in brain to plasma of Sprague-Dawley rat at 30 mg/kg, po measured after 4 hrs. Also on record: dose 30 mg/kg, route oral. In kind it is ADME, organism-based. Particulars: read-out: BPR. A digest of the protocol:
as §2

A short description of data set [6]: Drug uptake in plasma of Sprague-Dawley rat at 30 mg/kg, po measured after 4 hrs. It is filed as ADME, organism-based. Set-up: dose 30 mg/kg, route oral. Particulars: read-out: Drug uptake. The essentials: as §2

Here are results for four molecules from ChEMBL document CHEMBL1932929, “Lead optimization of 2-(piperidin-3-yl)-1H-benzimidazoles: identification of 2-morpholin- and 2-thiomorpholin-2-yl-1H-benzimidazoles as selective and CNS penetrating H₁-antihistamines for insomnia” (Bioorg Med Chem Lett, 2012).

Consider `CN(CC1CCOCC1)C1CCN(c2nc3ccccc3n2Cc2ccc(F)cc2)CC1`, for which the concentration at 4 h in data set [1] stood at 94 ng/g.
As for `Cc1ccc(Cn2c(C3CNCCO3)nc3ccccc32)cc1C` (single isomer, unassigned; (+)), in data set [2], the logP (commonly a log measure of how a compound divides between an organic and an aqueous phase) worked out at 3.4. Also, the pKa (usually the pH at which an ionisable group is half protonated) in data set [3] was 7.4.
As for `COc1ccc(Cn2c([C@H]3CNCCS3)nc3ccccc32)cc1`, the concentration at 4 h in data set [4] is 380 ng/g; in data set [6], 260 ng/mL. Also, in data set [5], the Kp at 4 h turned out to be 1.4.
As to `Cc1ccc(Cn2c([C@@H]3CNCCS3)nc3ccccc32)cc1C`, the logP in data set [2] was 3.3. In data set [3], this molecule came in with a pKa of 7.5.
